This is a sample that favours compounds with a hit; in the whole collection about 1.8% have one here.
HCV core dimer: inhibitors of HCV core protein dimerization, primary screen, biochemical, TR-FRET, high-throughput; AID 1899, 2009; 0.33% of 300,000 active; inhibition, % at 5 µM; TR-FRET GST/Flag-core106 dimerization, 1536-well;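 active = inhibition above the mean of all tested compounds plus 3 SD, set per screening campaign, cut at about 45% in these data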
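assay system = GST-tagged and Flag-tagged HCV core protein residues 1-106 | controls = unlabelled core106 and no-GST-core106 wells | incubation = compound-protein-antibody incubation 4 h at 22.5 °C | probe or stimulus = Eu donor and XL665 acceptor anti-tag antibodies | read-out = % inhibition based on acceptor/donor emission ratio | signal = TR-FRET 671 and 617 nm emission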
UHRF1 MBD2 ctr: UHRF1 methylated DNA binding inhibitors, primary screen, counter-screen for MBD2 inhibitor project, biochemical, TR-FRET, human UHRF1, single concentration | E3 ubiquitin-protein ligase UHRF1 (Homo sapiens), Q96T88 | UHRF1 binding to methylated oligo | inhibition, % at 4.4 µM | 0.75% of 370,000 active; in the data active = inhibition above about 21%;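 also: UHRF1 SRA domain binding a hemimethylated CpG hairpin DNA probe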
MBD2 inh: inhibitors of MBD2 binding to methylated DNA, primary screen, biochemical, TR-FRET, DNA-binding domain, human; Methyl-CpG-binding domain protein 2 (Homo sapiens), Q9UBB5; MBD2 binding to methylated oligonucleotide; inhibition, % at 4.4 µM; 0.31% of 370,000 active; in the data active = inhibition above about 13%
TDP2 absorb: human TDP2 enzyme inhibitors, primary screen, biochemical, epi absorbance, recombinant enzyme; Tyrosyl-DNA phosphodiesterase 2 (Homo sapiens), O95551; T5PNP hydrolysis, p-nitrophenol absorbance 415 nm; inhibition, % at 12.8 µM; 0.34% of 370,000 active; AID 720702, 2013;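 active = inhibition above the mean of all tested compounds plus 3 SD, set per campaign, cut at about 25% in these data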
Target sequence (O95551 whole entry, looked up): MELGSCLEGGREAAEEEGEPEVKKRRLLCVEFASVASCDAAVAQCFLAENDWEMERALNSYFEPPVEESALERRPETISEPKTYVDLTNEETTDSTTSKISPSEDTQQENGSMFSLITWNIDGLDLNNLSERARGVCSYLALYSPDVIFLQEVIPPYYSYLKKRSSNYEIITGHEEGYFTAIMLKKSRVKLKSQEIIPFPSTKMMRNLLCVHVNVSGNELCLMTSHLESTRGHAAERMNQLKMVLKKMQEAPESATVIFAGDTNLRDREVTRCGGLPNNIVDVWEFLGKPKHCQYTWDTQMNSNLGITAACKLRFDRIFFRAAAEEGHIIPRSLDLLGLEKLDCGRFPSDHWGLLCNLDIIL
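Assay system: recombinant human TDP2 / Reagent: T5PNP substrate at 5 mM, a TopII-DNA adduct mimic / Measured by: epi absorbance from released p-nitrophenol / Evaluation: % inhibition relative to enzyme-containing and enzyme-free wells / Control set: enzyme-free and DMSO wells / Replicates: each compound tested once, singlicate / Schedule: enzyme reaction with compound for 2 h at 37 °C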
LEDGF integ inh: blockers of LEDGF/p75-dependent integrase strand transfer – biochemical, TR-FRET, high throughput, primary screen; HIV-1 integrase (with human LEDGF/p75); TR-FRET IN-LEDGF/p75 DNA integration, Eu/Cy5; inhibition, % at 3.7 µM; 0.64% of 370,000 active; AID 743269, 2014;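 active = inhibition above the screen-wide mean plus 3 SD, cut at about 13% in these data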;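 also: signal is the Cy5 over europium emission ratio at 671 and 618 nm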
TDP2 inh conf: human TDP2 enzyme inhibitors, retest, confirmation, biochemical, epi absorbance, recombinant enzyme; 22% of 1,100 active; shares compounds with TDP2 absorb; AID 743263, 2014; absorbance read-out; inhibition, % at 12.8 µM; in the data active = inhibition above about 25%
IN multimer act: HIV-1 IN multimer formation enhancers, counter-screen for LEDGF/p75 integration inhibitor project, biochemical, TR-FRET. activation, % at 7.7 µM. shares compounds with LEDGF integ inh. TR-FRET HIV-1 integrase multimerization. 17% of 2,000 active; in the data active = activation above about 8.9%
TRFRET interf: TR-FRET optical interference artefacts, confirmation, artefact control for LEDGF/p75-dependent integration inhibitor project, biochemical, HIV-1 IN multimerization. shares compounds with LEDGF integ inh. 2,000 tested, under 10 active. AID 1053135, 2014. TR-FRET optical interference counterscreen. inhibition, % at 7.7 µM;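 active = inhibition above the mean over all tested compounds plus 3 SD, which no compound reached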
LEDGF integ conf: inhibitors of HIV-1 IN-LEDGF/p75 DNA integration, confirmation, biochemical, TR-FRET; shares compounds with LEDGF integ inh; TR-FRET LEDGF/p75-dependent HIV-1 integration; inhibition, % at 3.7 µM; 36% of 2,000 active; AID 1053136, 2014; in the data active = inhibition above about 14%
Each line names hits and unclear results; the compound was inactive in the other large screens (follow-up assays come after a bar, where shown).

COP(=O)(OC)c1ccc(NCc2cc(O)ccc2O)cc1	LEDGF integ inh 20 (no result: HCV core dimer) | IN multimer act 64 | TRFRET interf inactive | LEDGF integ conf 24
O=C(CCCCCN1C(=O)C2C3C=CC(C3)C2C1=O)Nc1ccc2ncccc2c1 (configuration not stated)	LEDGF integ inh 22 (no result: HCV core dimer) | IN multimer act inactive | TRFRET interf inactive | LEDGF integ conf inactive
CCCCNC(=O)c1ccc2nc(-c3ccco3)c(-c3ccco3)nc2c1	HCV core dimer 50, UHRF1 MBD2 ctr 28, LEDGF integ inh 50 | IN multimer act inactive | TRFRET interf inactive | LEDGF integ conf 33
Cc1ccc(-n2nnc3c(=O)n(CC(=O)NCc4ccccc4)cnc32)cc1	none
Cc1ccc(NC2=C(N3CCCCC3)C(=O)c3ccccc3C2=O)cc1	TDP2 absorb 55.8, LEDGF integ inh 17.1 | TDP2 inh conf 61.0 | IN multimer act inactive | TRFRET interf inactive | LEDGF integ conf 37.9
CC(C)C(=O)Nc1ccc2c(c1)nc(CCN1CCN(C)CC1)n2C	LEDGF integ inh 13 | IN multimer act inactive | TRFRET interf inactive | LEDGF integ conf inactive
COc1cc(OC)cc(C(=O)n2cnnc2N)c1	LEDGF integ inh 25.0 | IN multimer act inactive | TRFRET interf inactive | LEDGF integ conf inactive
CS(=O)(=O)N[C@@H]1C[C@@H]2O[C@@H](CO)CC[C@@H]2O[C@@H]1CCc1ccc(-c2ccccc2F)cc1	none (no result: HCV core dimer)
Cc1ccc(C(=O)Nc2c(-c3ccc(Cl)cc3)[nH][nH]c2=O)cc1	TDP2 absorb 61.5, LEDGF integ inh 13.9 (no result: HCV core dimer) | TDP2 inh conf 26.9 | IN multimer act inactive | TRFRET interf inactive | LEDGF integ conf inactive
O=c1cc(-c2ccc(O)c(O)c2)oc2c(C3O[C@H](CO)[C@@H](O)[C@H](O)[C@H]3O)c(O)cc(O)c12 (some centres not stated)	LEDGF integ inh 68.4 | IN multimer act 81.5 | TRFRET interf inactive | LEDGF integ conf 90.1
Cc1nc(SCC(=O)N2CCCc3ccccc32)c2oc3ccccc3c2n1	none
O=C(NC1CCCCC1)NC1CCN(C(=S)NCc2ccco2)CC1	none
O=C(/C(=C(\[O-])c1ccccc1)[n+]1ccc2ccccc2c1)c1ccccc1	none
COc1ccc(-c2cnc(N)n2CC2CCCO2)cc1 (configuration not stated)	LEDGF integ inh 28 | IN multimer act inactive | TRFRET interf inactive | LEDGF integ conf inactive
COCCCN1C(=O)[C@H](CC(=O)NCc2cccc3ccccc23)[C@]2(C(=O)OC)CCCCC=C12	none (no result: HCV core dimer)
Cn1c(NC(=O)c2ccccc2)nc(Cc2ccccc2)c1-c1ccccc1	LEDGF integ inh 23 (no result: HCV core dimer) | IN multimer act inactive | TRFRET interf inactive | LEDGF integ conf 31
CCOC(=O)c1c(S(=O)(=O)N2c3ccccc3CC2C)c(C)n(C)c1C (configuration not stated)	none
COc1ccc(/C=C/C(=O)OCC(=O)Nc2cc(S(=O)(=O)N(C)C)ccc2Cl)cc1	none
CN(C)c1ccc(NC(=O)C2C3C=CC(C3)C2C(=O)O)cc1 (configuration not stated)	UHRF1 MBD2 ctr 20.9, TDP2 absorb 45.4, LEDGF integ inh 49.5 (no result: HCV core dimer) | IN multimer act inactive | TRFRET interf inactive | LEDGF integ conf inactive
O=C1C(Nc2cccc(O)c2)=C(N2CCCCC2)C(=O)c2ccccc21	TDP2 absorb 50.7, LEDGF integ inh 19.6 | TDP2 inh conf 51.6 | IN multimer act inactive | TRFRET interf inactive | LEDGF integ conf 36.8
COC(=O)[C@H]1C[C@@]2(N3CCCCC3)c3ccccc3N(S(=O)(=O)c3ccccc3)[C@H]2N1	none (no result: HCV core dimer)
O=C(OC12CCCN(C1)/C(=C/c1ccc(Cl)cc1)C2)c1ccno1 (configuration not stated)	none (no result: HCV core dimer)
C=CCN1C=C2C(=O)C(C)(OC(=O)c3cnc4ccccc4n3)C(=O)C=C2C=C1/C=C/COC (configuration not stated)	LEDGF integ inh 25.1 | IN multimer act inactive | TRFRET interf inactive | LEDGF integ conf 39.7
COC(=O)CCCC1=CC2=CC(=O)C(C)(OC(=O)c3cccs3)C(=O)C2=CN1Cc1ccco1 (configuration not stated)	LEDGF integ inh 24.8 | IN multimer act inactive | TRFRET interf inactive | LEDGF integ conf 17.7
CN(C)CCCNc1cc(O)c2ncccc2c1	LEDGF integ inh 29.5 (no result: HCV core dimer) | IN multimer act inactive | TRFRET interf inactive | LEDGF integ conf 39.9
COc1ccc(C[C@@H]2CN3C(=NC[C@@H]3C)N2C[C@H](C)NC(=O)CCC2CCCCC2)cc1	LEDGF integ inh 52.0 | IN multimer act inactive | TRFRET interf inactive | LEDGF integ conf inactive
O=C(NN=Cc1ccc2c(c1)OCO2)NN=Cc1ccc2c(c1)OCO2	none (no result: HCV core dimer)
COc1ccccc1Nc1nnc(SCc2cc(=O)n3cc(C)ccc3n2)s1	LEDGF integ inh 36.2 | IN multimer act inactive | TRFRET interf inactive | LEDGF integ conf inactive
O=C1C(Nc2ccccc2)=C(N2CCCCC2)C(=O)c2ccccc21	TDP2 absorb 59.1, LEDGF integ inh 21.7 | TDP2 inh conf 57.3 | IN multimer act inactive | TRFRET interf inactive | LEDGF integ conf 34.2
Cn1nccc1C(=O)Nc1sc2c(c1C#N)CCCC2	none
CCSc1nc(-c2ccco2)ccc1C#N	LEDGF integ inh 16 | IN multimer act inactive | TRFRET interf inactive | LEDGF integ conf inactive
COc1ccc(/C=C/S(=O)(=O)NC2CCCC2)c(CNC(=O)OC(C)(C)C)c1	none (no result: HCV core dimer)
CCCCCCCCN1C(=O)[C@@H](CC(=O)NCc2ccc(C)o2)C[C@@]2(C(=O)OC)C1=C[C@H](COCc1ccccc1)O[C@@H]2C	none (no result: HCV core dimer)
